# System: HEK-293T
# Experiment: Multiplex assay against HEK293T;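 on Population Tubulin-Different-Phenotype (%): share of the cells with healthy nuclei that show this phenotype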
# Format: toxicity, cell-based
# Conditions: human
# Summary of the method: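 At seeding, live cells were stained with Hoechst33342, BioTracker Green Microtubule Cytoskeleton Dye, MitoTracker Red and Annexin V Alexa Fluor 680. After compound addition they were imaged on a CQ1 microscope at 37°C and 5% CO2, and CellPathfinder machine-learning gating sorted them into Hoechst high-intensity objects or normal cells, with normal cells further split into healthy, pyknosed or fragmented nuclei and pyknosed cells into mitotic or apoptotic. Tubulin, mitochondrial-mass and membrane-permeability phenotypes are given as per cents of cells with healthy nuclei.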
# [1] = 12 h, 1 µM, compound concentration 1 uM, replicate 1
# [2] = 12 h, 1 µM, compound concentration 1 uM, replicate 2
# [3] = 12 h, 10 µM, compound concentration 10 uM, replicate 1
# [4] = 12 h, 10 µM, compound concentration 10 uM, replicate 2
# [5] = 24 h, 1 µM, compound concentration 1 uM, replicate 1
# [6] = 24 h, 1 µM, compound concentration 1 uM, replicate 2
# [7] = 24 h, 10 µM, compound concentration 10 uM, replicate 1
# [8] = 24 h, 10 µM, compound concentration 10 uM, replicate 2
# [9] = 48 h, 1 µM, compound concentration 1 uM, replicate 1
# [10] = 48 h, 1 µM, compound concentration 1 uM, replicate 2
# [11] = 48 h, 10 µM, compound concentration 10 uM, replicate 1
# [12] = 48 h, 10 µM, compound concentration 10 uM, replicate 2
smiles,measurement,setting,value
COc1ncc(-c2ccc3nccc(-c4ccnnc4)c3c2)cc1NS(=O)(=O)c1ccc(F)cc1F [OMIPALISIB],Population Apoptotic (%),[1],60%
same,Population Fragmented Nuclei (%),[1],17%
same,Population Healthy Nuclei (%),[1],18%
same,Population Hoechst High Intensity Objects (%),[1],20%
same,Population Membrane Permeable-Phenotype (%),[1],2%
same,Population Mitochondria Different-Phenotype (%),[1],81%
same,Population Mitotic Cells (%),[1],39%
same,Population Normal (%),[1],80%
same,Population Pyknosed Nuclei (%),[1],64%
same,Population Tubulin-Different-Phenotype (%),[1],24%
same,Total Cell Count,[1],255
same,Population Apoptotic (%),[2],27%
same,Population Fragmented Nuclei (%),[2],8%
same,Population Healthy Nuclei (%),[2],14%
same,Population Hoechst High Intensity Objects (%),[2],6%
same,Population Membrane Permeable-Phenotype (%),[2],0%
same,Population Mitochondria Different-Phenotype (%),[2],37%
same,Population Mitotic Cells (%),[2],72%
same,Population Normal (%),[2],93%
same,Population Pyknosed Nuclei (%),[2],77%
same,Population Tubulin-Different-Phenotype (%),[2],16%
same,Total Cell Count,[2],180
same,Population Apoptotic (%),[3],62%
same,Population Fragmented Nuclei (%),[3],12%
same,Population Healthy Nuclei (%),[3],20%
same,Population Hoechst High Intensity Objects (%),[3],22%
same,Population Membrane Permeable-Phenotype (%),[3],0%
same,Population Mitochondria Different-Phenotype (%),[3],97%
same,Population Mitotic Cells (%),[3],37%
same,Population Normal (%),[3],77%
same,Population Pyknosed Nuclei (%),[3],67%
same,Population Tubulin-Different-Phenotype (%),[3],39%
same,Total Cell Count,[3],238
same,Population Apoptotic (%),[4],34%
same,Population Fragmented Nuclei (%),[4],4%
same,Population Healthy Nuclei (%),[4],12%
same,Population Hoechst High Intensity Objects (%),[4],6%
same,Population Membrane Permeable-Phenotype (%),[4],5%
same,Population Mitochondria Different-Phenotype (%),[4],42%
same,Population Mitotic Cells (%),[4],65%
same,Population Normal (%),[4],93%
same,Population Pyknosed Nuclei (%),[4],83%
same,Population Tubulin-Different-Phenotype (%),[4],26%
same,Total Cell Count,[4],161
same,Population Apoptotic (%),[5],47%
same,Population Fragmented Nuclei (%),[5],21%
same,Population Healthy Nuclei (%),[5],6%
same,Population Hoechst High Intensity Objects (%),[5],22%
same,Population Mitochondria Different-Phenotype (%),[5],71%
same,Population Mitotic Cells (%),[5],52%
same,Population Normal (%),[5],77%
same,Population Pyknosed Nuclei (%),[5],71%
same,Population Tubulin-Different-Phenotype (%),[5],50%
same,Total Cell Count,[5],280
same,Population Apoptotic (%),[6],29%
same,Population Fragmented Nuclei (%),[6],5%
same,Population Healthy Nuclei (%),[6],14%
same,Population Hoechst High Intensity Objects (%),[6],6%
same,Population Membrane Permeable-Phenotype (%),[6],0%
same,Population Mitochondria Different-Phenotype (%),[6],40%
same,Population Mitotic Cells (%),[6],70%
same,Population Normal (%),[6],93%
same,Population Pyknosed Nuclei (%),[6],79%
same,Population Tubulin-Different-Phenotype (%),[6],24%
same,Total Cell Count,[6],178
same,Population Apoptotic (%),[7],53%
same,Population Fragmented Nuclei (%),[7],14%
same,Population Healthy Nuclei (%),[7],20%
same,Population Hoechst High Intensity Objects (%),[7],24%
same,Population Membrane Permeable-Phenotype (%),[7],2%
same,Population Mitochondria Different-Phenotype (%),[7],91%
same,Population Mitotic Cells (%),[7],46%
same,Population Normal (%),[7],75%
same,Population Pyknosed Nuclei (%),[7],64%
same,Population Tubulin-Different-Phenotype (%),[7],52%
same,Total Cell Count,[7],228
same,Population Apoptotic (%),[8],37%
same,Population Fragmented Nuclei (%),[8],5%
same,Population Healthy Nuclei (%),[8],19%
same,Population Hoechst High Intensity Objects (%),[8],11%
same,Population Membrane Permeable-Phenotype (%),[8],3%
same,Population Mitochondria Different-Phenotype (%),[8],57%
same,Population Mitotic Cells (%),[8],63%
same,Population Normal (%),[8],88%
same,Population Pyknosed Nuclei (%),[8],75%
same,Population Tubulin-Different-Phenotype (%),[8],46%
same,Total Cell Count,[8],150
same,Population Fragmented Nuclei (%),[9],30%
same,Population Healthy Nuclei (%),[9],5%
same,Population Hoechst High Intensity Objects (%),[9],22%
same,Population Membrane Permeable-Phenotype (%),[9],0%
same,Population Mitochondria Different-Phenotype (%),[9],75%
same,Population Normal (%),[9],77%
same,Population Pyknosed Nuclei (%),[9],64%
same,Population Tubulin-Different-Phenotype (%),[9],41%
same,Total Cell Count,[9],286
same,Population Apoptotic (%),[10],44%
same,Population Fragmented Nuclei (%),[10],7%
same,Population Healthy Nuclei (%),[10],36%
same,Population Hoechst High Intensity Objects (%),[10],7%
same,Population Membrane Permeable-Phenotype (%),[10],1%
same,Population Mitochondria Different-Phenotype (%),[10],40%
same,Population Mitotic Cells (%),[10],55%
same,Population Normal (%),[10],92%
same,Population Pyknosed Nuclei (%),[10],55%
same,Population Tubulin-Different-Phenotype (%),[10],35%
same,Total Cell Count,[10],181
same,Population Apoptotic (%),[11],40%
same,Population Fragmented Nuclei (%),[11],20%
same,Population Healthy Nuclei (%),[11],24%
same,Population Hoechst High Intensity Objects (%),[11],21%
same,Population Membrane Permeable-Phenotype (%),[11],5%
same,Population Mitochondria Different-Phenotype (%),[11],76%
same,Population Mitotic Cells (%),[11],59%
same,Population Normal (%),[11],78%
same,Population Pyknosed Nuclei (%),[11],55%
same,Population Tubulin-Different-Phenotype (%),[11],57%
same,Total Cell Count,[11],202
same,Population Apoptotic (%),[12],38%
same,Population Fragmented Nuclei (%),[12],8%
same,Population Healthy Nuclei (%),[12],38%
same,Population Hoechst High Intensity Objects (%),[12],7%
same,Population Membrane Permeable-Phenotype (%),[12],0%
same,Population Mitochondria Different-Phenotype (%),[12],49%
same,Population Mitotic Cells (%),[12],61%
same,Population Normal (%),[12],92%
same,Population Pyknosed Nuclei (%),[12],54%
same,Population Tubulin-Different-Phenotype (%),[12],54%
same,Total Cell Count,[12],163
